Shown are actives, neighbours in structure and some others; about 0.65% of the full set was active somewhere.
TNAP act DEA: activators of human TNAP at intermediate phosphate acceptor | purified TNAP, CDP-star luminescence, 100 mM DEA, 30 min; hits give high values; scale: 0 levamisole-inhibited, 1 vehicle-only enzyme | activation factor at 20 µM | P05186 | 64,000 tested, under 10 active;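 active = activation factor of at least 2 at 20 µM, relative to controls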
HePTP inhibitor: inhibitors of human HePTP phosphatase; P35236; recombinant HePTP phosphatase activity, OD absorbance; inhibition, % at 20 µM; hit rate 0.64% among 110,000; in the data active = inhibition above about 50%;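 also: plate controls were vehicle for no effect and reference inhibitor for full effect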
Target sequence (P35236 whole entry, looked up): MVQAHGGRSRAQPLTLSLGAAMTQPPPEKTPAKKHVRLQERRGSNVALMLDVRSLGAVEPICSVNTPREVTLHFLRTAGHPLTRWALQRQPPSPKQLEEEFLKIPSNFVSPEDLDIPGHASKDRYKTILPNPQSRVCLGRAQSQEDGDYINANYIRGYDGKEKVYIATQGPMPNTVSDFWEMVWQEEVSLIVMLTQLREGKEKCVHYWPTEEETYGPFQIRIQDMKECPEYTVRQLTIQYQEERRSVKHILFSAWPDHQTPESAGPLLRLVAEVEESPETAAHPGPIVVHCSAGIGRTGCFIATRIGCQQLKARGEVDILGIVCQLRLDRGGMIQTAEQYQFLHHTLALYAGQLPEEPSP
AP ELISA ortho: alternative pathway complement inhibition, orthogonal assay. hit rate 0.08% among 62,000. Human serum alternative complement pathway, LPS-coated ELISA, C3 deposition; tested in compound mixtures. inhibition, % at 5 µM;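 active = inhibition above 30% in each of the two pooled mixtures holding the compound, so the lower value exceeds 30%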;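 also: 0% = serum in Mg-EGTA without compound and 100% = EDTA serum blank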
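Assay system: Human serum alternative complement pathway, C3 deposition on LPS-coated wells | Incubation: 1 h serum-compound exposure at 37 °C | Doses: 5 µM per compound in ten-compound mixtures | Read-out: Percent inhibition | Technique: ELISA with HRP anti-human C3 antibody, TMB substrate, absorbance 450 nm | Replication: Two pool placements per compound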
Active calls of the source: *; nt = no result shown.

SMILES	TNAP act DEA	HePTP inhibitor	AP ELISA ortho
COC(=O)c1c(C)oc2ccc(OC(=O)c3ccc(Cl)cc3)cc12	nt	8	nt
COc1ccc(OC)c(N=c2oc3cc(O)ccc3cc2C(N)=O)c1	0.9	6	-3
Cc1onc(-c2c(Cl)cccc2Cl)c1C(=O)Nc1nncs1	nt	0	nt
O=C(O)c1ccc(/C=C2\SC(=O)N(c3ccc(F)cc3)C2=O)cc1	nt	100*	nt
O=C(N/N=C/c1ccc([N+](=O)[O-])o1)c1ccc(O)cc1	nt	102*	nt
COc1ccc(C(N)=O)cc1NC(=O)c1ccc(Cl)c(Cl)c1	nt	-11	nt
Cc1ccc(NC(=O)c2c(-c3ccccc3)noc2C)cc1Cl	nt	6	nt
O=C(O)CCCCCN1C(=O)C(=O)/C(=C(/O)c2ccc([N+](=O)[O-])cc2)C1c1ccccc1Cl (centres undefined)	nt	-10	nt
O=C(/C=C/c1ccc(Cl)cc1)Nc1cccc([N+](=O)[O-])c1	nt	18	nt
CCOc1ccc(OCC)c(N=c2oc3c(C)ncc(CO)c3cc2C(N)=O)c1	0.9	3	84*
CCOC(=O)C1=C(C)N(c2ccc(C)cc2)C(=O)/C1=C\c1cccc(OC)c1O	nt	4	nt
O=C(/C=C/c1ccco1)Nc1ccc(Cl)cc1Cl	nt	8	nt
CCOC(=O)c1c(-c2ccc(OC)cc2)csc1NC(=O)C1CC=CCC1C(=O)O (centres undefined)	nt	105*	nt
CC(=O)NC1=NC(=O)/C(=C/c2cc(C)n(-c3ccc(C(=O)O)cc3)c2C)S1	nt	61*	nt
O=C(O)CN1C(=O)/C(=C\c2ccc(-c3cccc4c3C(=O)c3ccccc3C4=O)o2)SC1=S	nt	101*	nt
Cc1oc(C(C)(C)C)cc1C(=O)Nc1cccc(O)c1	nt	12	nt
CC1(C)C(=O)N(Cc2ccccc2)c2ccccc2N1C(=O)c1ccc([N+](=O)[O-])cc1	nt	74*	nt
O=C(Nc1ccc(Cl)c(Cl)c1)c1cc2cc(Br)ccc2oc1=O	nt	-12	nt
O=C1S/C(=C\c2ccc(-c3ccccc3[N+](=O)[O-])o2)C(=O)N1c1ccccc1	nt	0	nt
O=c1/c(=C\c2cn[nH]c2-c2ccccc2)sc2nc3ccccc3n12	nt	50*	nt
Nc1ccc(Br)c(NC(=O)c2ccccc2)c1	nt	6	nt
COc1ccc(NC(=O)c2ccc(Nc3nnc(C)c4ccccc34)cc2)cc1	nt	60*	nt
CC1(C)Cc2c(sc3c2C2=NCCN2C=N3)CS1	0.9	-10	-8
N#C/C(=C\c1cccc(O)c1)C(=O)NCC1CCCO1 (centres undefined)	nt	9	nt
C=CCN1C(=O)/C(=C\c2ccc(-c3ccc(OC)cc3[N+](=O)[O-])o2)C(=O)NC1=S	nt	-4	nt
SMILES	TNAP act DEA	HePTP inhibitor	AP ELISA ortho
O=C1c2ccc(Oc3ccc4c(c3)C(=O)N(c3ccc(S)cc3)C4=O)cc2C(=O)N1c1ccc(S)cc1	nt	102*	nt
CCN(CC)c1ccc(NC(=S)Nc2ccccc2)cc1	nt	9	nt
CC(C)(C)c1ccc(S(=O)(=O)NNc2ccccc2)cc1	nt	101*	nt
CCOc1ccc(/C=C2/SC(NC(C)=O)=NC2=O)cc1	nt	4	nt
Cc1ccc(C)n1-c1ccc(Cl)c(C(=O)NN)c1	nt	1	nt
CCN1C(=O)/C(=C\c2ccc(-c3ccccc3C(=O)OC)o2)SC1=S	nt	7	nt
Cc1nnc(Nc2ccc(C(=O)NCCO)cc2)c2ccccc12	0.9	7	4
CCN1C(=O)/C(=C\c2ccc(OC(C)=O)cc2)SC1=S	nt	-7	nt
CCOC(=O)/C=C(\C)N1N=C(c2ccccc2)CC1c1cccc([N+](=O)[O-])c1 (centres undefined)	nt	-2	nt
CCOC(=O)C(CCCCOc1ccc(C)c(C)c1)C(=O)OCC	nt	6	nt
Cc1ccc(NCC(=O)N/N=C\c2ccccc2OCC(=O)O)cc1	nt	0	nt
C/C=C/Cn1c(SCCCc2ccccc2)nc2c1c(=O)[nH]c(=O)n2C	0.8	6	7
CCOC(=O)c1ccc2c(c1)C1C=CCC1C(c1cccc([N+](=O)[O-])c1)N2 (centres undefined)	nt	-13	nt
CC1=NN(c2ccccc2)C(=O)C1C=C1C(=O)NC(=S)NC1=O (centres undefined)	nt	54*	nt
Cc1cc(C)nc(S(=O)CC(O)COc2ccccc2)n1 (centres undefined)	nt	3	nt
Cc1cc(C)c2c(c1)=C(c1sc(=S)[nH]c1O)C(=O)N=2	nt	3	nt
O=C1C(=O)N(c2nccs2)C(c2cccc(Br)c2)/C1=C(\O)c1ccc(F)cc1 (centres undefined)	nt	5	nt
Cc1ccc(C)n1-c1cc(C(=O)O)cc(C(=O)O)c1	nt	101*	nt
O=C(NCCN1CCOCC1)c1cc2nc(-c3ccc(Cl)c(Cl)c3)cc(C(F)(F)F)n2n1	nt	6	nt
CCOC(=O)c1sc(NC(=O)c2ccc(OC)c(OC)c2)c(C(N)=O)c1C	nt	-11	nt
CC(=O)Nc1ccc(NS(=O)(=O)c2c(C)cc(C)cc2C)cc1	nt	101*	nt
COc1c(Br)cc(/C=C2\SC(=S)NC2=O)cc1Br	nt	103*	nt
O=C(/C=C/c1ccco1)NCCCNC(=O)/C=C/c1ccco1	nt	46	nt
O=C(Nc1cc([N+](=O)[O-])ccc1C(=O)N1CCC(Cc2ccccc2)CC1)c1cccs1	nt	-10	nt
Cc1cccc(NC(=O)c2cnccn2)c1	nt	60*	nt
SMILES	TNAP act DEA	HePTP inhibitor	AP ELISA ortho
CCOC(=O)c1c(-c2ccc(Cl)cc2)csc1NC(=O)C1CCCCC1C(=O)O (centres undefined)	nt	4	nt
COc1cc(/C=C(/C#N)C(=O)Nc2cccc(Br)c2)cc([N+](=O)[O-])c1O	nt	104*	nt
CCc1cccc(NC(=O)c2cnccn2)c1	nt	-10	nt
Cc1ccc(C)n1-c1ccc(C(=O)O)c(Cl)c1	nt	102*	nt
Clc1ccc(SCCCN2CCOCC2)cc1	nt	13	nt
O=C(NN1C(=O)S/C(=C\c2ccccc2O)C1=O)c1ccc([N+](=O)[O-])cc1	nt	11	nt
C=CCn1c2ccccc2c2nnc(SCC(=O)N=C3NC(=O)CS3)nc21	nt	56*	nt
CCCOC(=O)C1=C(C)NC2=C(C(=O)CCC2)C1c1ccc(Cl)cc1Cl (centres undefined)	nt	9	nt
COc1ccc(/C=C2/SC(=S)NC2=O)cc1OCc1ccc(Cl)cc1	nt	10	nt
c1ccc(CSc2nc3ccccc3s2)nc1	nt	-3	nt
COc1cc(/C=C2/SC(=S)NC2=O)cc(Cl)c1OCc1ccc(Cl)cc1Cl	nt	102*	nt
CC1=C(C(=O)Nc2ccc(Cl)cc2)C(c2cccc3ccccc23)NC(=S)N1 (centres undefined)	nt	-21	nt
COc1cc(OC)c(C=C2C(=O)NC(=O)NC2=O)cc1Br	nt	5	nt
Cc1ccc(-c2cc(NC(=O)c3cccc(C)c3)n[nH]2)cc1	nt	2	nt
COc1nsnc1NS(=O)(=O)c1ccc(NC(=S)NC(=O)c2sc3cc(F)ccc3c2Cl)cc1	nt	102*	nt
O=C(c1ccc(Br)o1)N1CCN(c2ccc([N+](=O)[O-])cc2)CC1	nt	103*	nt
Cc1ccc(NC(=O)c2c(-c3ccccc3)noc2C)cc1C	nt	104*	nt
COC(=O)c1ccc(-n2c(C)cc(/C=C3/SC(N)=NC3=O)c2C)cc1	nt	-9	nt
COc1cc(/C=C(/C#N)C(=O)Nc2cccc(Br)c2)cc(OC)c1O	nt	-1	nt
COc1cc(/C=C2/SC(=S)NC2=O)cc(Cl)c1O	nt	-7	nt
CC(C)COc1ccc(C(=O)Nc2cccnc2)cc1	nt	-5	nt
O=C(c1ccccc1SCc1ccc(F)cc1)N1CCOCC1	nt	-10	nt

Bioassay records: PubChem BioAssay, several laboratories
